High-throughput results (PubChem BioAssay)
FLuc inhib CS: firefly luciferase enzyme inhibitors, primary screen, artefact control for luciferase-based inhibitor screens, biochemical, luminescence, ATPLite; Luciferin 4-monooxygenase (Photinus pyralis), P08659; 10 min; inhibition, % at 10 µM; actives 1.5% (n = 200,000);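 active = inhibition above about 50% when tested at 10 µM, limit read from the data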
Target sequence (P08659 whole entry, looked up): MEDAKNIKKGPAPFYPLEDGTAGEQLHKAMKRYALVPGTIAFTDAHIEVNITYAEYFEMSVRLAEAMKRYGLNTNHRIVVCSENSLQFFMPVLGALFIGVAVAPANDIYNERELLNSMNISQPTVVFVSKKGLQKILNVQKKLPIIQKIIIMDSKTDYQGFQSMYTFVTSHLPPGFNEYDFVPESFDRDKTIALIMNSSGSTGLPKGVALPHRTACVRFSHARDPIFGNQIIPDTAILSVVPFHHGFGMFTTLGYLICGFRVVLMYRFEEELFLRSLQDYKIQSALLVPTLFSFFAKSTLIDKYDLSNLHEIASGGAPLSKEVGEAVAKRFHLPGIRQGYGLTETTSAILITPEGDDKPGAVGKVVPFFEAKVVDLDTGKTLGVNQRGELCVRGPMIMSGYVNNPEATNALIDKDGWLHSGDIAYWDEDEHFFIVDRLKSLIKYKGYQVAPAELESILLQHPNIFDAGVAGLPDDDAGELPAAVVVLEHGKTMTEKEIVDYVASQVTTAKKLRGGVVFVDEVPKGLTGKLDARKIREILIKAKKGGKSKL
FLuc stim CS: FLuc activators, initial screening, artefact control for FLuc-dependent activation tests, biochemical, ATPlite luminescence. 200,000 tested, under 10 active. activation factor at 10 µM. Luciferin 4-monooxygenase (Photinus pyralis), P08659. ATPlite luciferase biochemical, 10 min; 0 = ATP-free wells, 1 = DMSO control;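 active = luciferase activation factor, scaled between plate controls, of at least 2 with compound at 10 µM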
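test system = cell-free luciferase reagent | medium = PBS as buffer for the ATP substrate | dosing = test compounds dosed from 2 mM stocks in 100% DMSO | incubation = 10 min at ambient temperature | detection = luminescence measurement of luciferase light output | benchmarks = low control with PBS replacing ATP, high control enzyme plus ATP without compound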
HSP90 inh: HSP90 inhibitors, primary screen, cell lysate, luminescence; Rabbit reticulocyte lysate, luciferase refolding luminescence, 3 h; inhibition, % at 5.6 µM; actives 0.91% (n = 290,000); AID 1789, 2009;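 active = inhibition above the screen-wide mean plus 3 SD, computed separately per campaign, cut at about 16% in these data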;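 note: 0% = DMSO wells and 100% = 60 µM geldanamycin wells; inhibitors lower the luminescence because luciferase stays unfolded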
C8 TRAIL sens: viability loss with TRAIL in NB7+C8 cells, primary screen, TRAIL sensitizer project, cell-based, ATPlite luminescence; inhibition (viability loss, TRAIL sensitization), % at 10 µM; actives 1% (n = 360,000);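 active = compounds causing at least 50% loss of cell viability in the single-dose screen, relative to plate controls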
STAT3 inh-1: IL-6 driven STAT3 reporter inhibitors, primary screen, U3A cells, luciferase, luminescence, MLSCN library; actives 0.89% (n = 190,000); inhibition, % at 5.5 µM; IL-6 STAT3-luciferase reporter; host cell line lacks STAT1;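 active = inhibition above the mean inhibition across all screened compounds plus 3 SD, cut at about 44% in these data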;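 note: 0% = DMSO only wells and 100% = 100 µM nifuroxazide control wells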
PPC-1+TRAIL kill: compounds killing PPC-1 cancer cells with TRAIL present, primary screen, TRAIL potentiator project, ATPLite luminescence, uHTS | PPC-1 cells + TRAIL, ATPLite viability luminescence | actives 0.41% (n = 220,000) | cell killing (% activity), % at 4 µM or 5 µM | AID 1443, 2008;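 active = cell killing above 50% in the first pass at 4 µM, then a duplicate retest at 5 µM averaging 50% or more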;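 note: plate controls were cells with TRAIL plus DMSO for no effect and medium-only wells lacking cells for full effect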
STAT3 inh-2: STAT3 reporter inhibitors, retest of hits, confirmation, U3A cells, luciferase, luminescence; shares compounds with STAT3 inh-1; IL-6 STAT3 luciferase reporter; cell line lacks STAT1; inhibition, % at 5.7 µM; actives 45% (n = 1,200); AID 1265, 2008;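 active = inhibition above the hit cutoff computed for the primary STAT3 screen, cut at about 44% in these data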;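 note: 0% = IL-6 plus DMSO and 100% = IL-6 plus nifuroxazide control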
NFkB inh STAT3ct: NF-kB reporter inhibitors in human cells, confirmation, counter-screen for STAT3 inhibitor project, cell-based, HEK293T, luciferase, TNF-alpha stimulus; AID 1308, 2008; shares compounds with STAT3 inh-1; TNF-alpha induced; inhibition, % at 5.7 µM; actives 36% (n = 1,200);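 active = inhibition above the mean of solvent-only control wells plus 3 SD, cutoff set per campaign, cut at about 13% in these data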;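 note: 0% = TNF-alpha with DMSO and 100% = TNF-alpha with MG high control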
STAT1 inh 2: STAT1 reporter inhibitors, IFN-gamma induced, confirmation, counter-screen for STAT3 inhibitor project, cell-based, NIH 3T3, luciferase luminescence | shares compounds with STAT3 inh-1 | NIH 3T3 STAT1-luciferase reporter | inhibition, % at 5.7 µM | actives 27% (n = 1,200);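 active = inhibition above the mean plus 3 SD of solvent-only control wells, limit set per screening run, cut at about 16% in these data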;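 note: 0% = DMSO with IFN-gamma and 100% = nifuroxazide control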
PPC-1 tox: cytotoxicity in PPC-1 cells, confirmation, cytotoxicity control for TRAIL apoptosis potentiator project, cell-based, ATP content luminescence; shares compounds with PPC-1+TRAIL kill; cytotoxicity, % at 5 µM; AID 1447, 2008; actives 50% (n = 1,200); PPC-1 viability, ATPlite luminescence, overnight;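 active = reconfirmed compounds whose average cytotoxicity reaches 50% or more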;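 note: 0% = DMSO-treated cells and 100% = wells holding medium but no cells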
HSP90 inh confirm: HSP90 inhibitors, confirmation, cell lysate, luminescence | shares compounds with HSP90 inh | rabbit reticulocyte lysate, luciferase refolding luminescence, 3 h | inhibition, % at 5.9 µM | actives 64% (n = 2,300) | AID 1846, 2009; in the data active = inhibition above about 18%;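 note: 0% = vehicle wells and 100% = reference inhibitor wells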
FLuc counter: firefly luciferase inhibitors, HSP90 counter-screen, confirmation, artefact control for HSP90 inhibitor project, biochemical, luminescence, triplicate; purified native firefly luciferase; shares compounds with HSP90 inh; AID 1847, 2009; inhibition, % at 5.9 µM; actives 48% (n = 2,300);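 active = inhibition above the mean inhibition of all tested sample wells plus 3 SD, cut at about 10% in these data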;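 note: 0% = DMSO with luciferase and 100% = wells lacking luciferase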
Starred values were filed as active, the others as inactive; · = no result given. The list is not random: actives were taken first. Their share in the collection is about 2.2%.

SMILES	FLuc inhib CS	FLuc stim CS	HSP90 inh	C8 TRAIL sens	STAT3 inh-1	PPC-1+TRAIL kill	STAT3 inh-2	NFkB inh STAT3ct	STAT1 inh 2	HSP90 inh confirm	FLuc counter	others
CCOc1cccc(/C=N/NC(=S)Nc2ccccc2[N+](=O)[O-])c1O	0	1	75*	53*	69*	20	24	-8	-32	71*	34*
O=C(Nc1ccccc1C(=O)N1CCCC1)c1cccc(S(=O)(=O)N2CCCCC2)c1	-6	1.1	2	-4	1	-21	·	·	·	·	·	PPC-1 tox=-15
CN=C1S/C(=C\c2cc(C)n(-c3ccccc3F)c2C)C(=O)N1C	82*	0.2	49*	55*	56*	40	22	-24	-98	65*	63*
C=CCN1C(=O)/C(=C/c2ccsc2)SC1=S	2	1	2	-9	24	16	·	·	·	·	·
COc1ccc(NS(=O)(=O)c2ccc(C)c(NC(=O)CNC(=O)c3ccco3)c2)cc1	·	·	·	9	·	·	·	·	·	·	·
CC(C)c1ccc2oc(-c3ccc(N)cc3)nc2c1	88*	0.1	23*	80*	78*	68*	32	5	-88	50*	46*	PPC-1 tox=72*
COc1ccccc1OCc1nc2ccccc2[nH]1	17	0.8	0	5	10	14	·	·	·	·	·
COc1ccc(-c2nsc3c(N4CCCC4)ncnc23)cc1	86*	0.1	29*	81*	53*	5	26	5	-74	60*	42*
CC(=NOC(=O)C1CCCCC1)c1nccs1	·	·	·	1	·	·	·	·	·	·	·
Cc1cc(-n2[nH]c(C)c(C)c2=O)nc(-c2ccccc2O)n1	-6	1.1	3	13	11	12	·	·	·	·	·	PPC-1 tox=8
CCOc1cc(N2CCOCC2)c(OCC)cc1NC(=O)CSc1ncccc1C(=O)O	·	·	·	-1	·	·	·	·	·	·	·
CCC(C)c1ccc(NC(=S)N2CCN(S(C)(=O)=O)CC2)cc1 (stereo unspecified)	·	·	3	-21	·	·	·	·	·	·	·
Cc1ccc(-c2nc3ccccc3nc2-c2ccccc2)cc1	·	·	0	-2	·	·	·	·	·	·	·
O=C(Nc1nc2ccccc2[nH]1)c1ccc(F)cc1	91*	0.1	35*	83*	72*	73*	34	-7	-74	57*	44*	PPC-1 tox=72*
CCn1nnc2cc(C(=O)O)ccc21	·	·	-2	-14	·	16	·	·	·	·	·
O=C1CCCCCC(=O)[C@H](O)C[C@H](c2ccccc2)O1	·	·	·	-21	·	·	·	·	·	·	·
Cc1csc(NC(=O)c2cc3c(s2)CCCC3)n1	94*	0.1	35*	78*	86*	66*	55*	-1	-62	50*	50*	PPC-1 tox=69*
NNC(=O)c1cccc(COc2ccc(Br)cc2)c1	17	0.8	60*	23	79*	12	71*	33*	31*	49*	17*
CCCNC(=O)c1ccc(-c2nc3ccccc3s2)s1	90*	0.1	22*	83*	75*	70*	45*	-12	-106	68*	60*	PPC-1 tox=77*
Cc1ccnc(Nc2nc3ccccc3o2)n1	69*	0.3	22*	47	43*	46	17	-18	-60	45*	22*
Cc1ccc(S(=O)(=O)NCc2ccncc2)cc1C	-9	1.1	30*	29	74*	33	76*	26*	17*	-1	-4
O=C1CC(c2ccc3c(c2)OCO3)Sc2nc3ccccc3n21 (stereo unspecified)	69*	0.3	47*	31	52*	-8	17	-8	-84	72*	69*
Cc1ccc2nc(-c3cccc(N)c3)[nH]c2c1	88*	0.1	18*	68*	66*	43	27	-10	-90	45*	33*
CN(C)c1ccc(C(=S)Nc2ccccc2)cc1	56*	0.4	57*	43	57*	35	23	-37	-109	65*	-5
Cc1nn(CC(=O)c2ccccc2)c(=O)c2nn(-c3ccccc3F)c(C)c12	-6	1.1	0	7	6	30	·	·	·	·	·
SMILES	FLuc inhib CS	FLuc stim CS	HSP90 inh	C8 TRAIL sens	STAT3 inh-1	PPC-1+TRAIL kill	STAT3 inh-2	NFkB inh STAT3ct	STAT1 inh 2	HSP90 inh confirm	FLuc counter	others
CCCCn1nnnc1C(c1cc2ccccc2o1)N1CCCN(C(=O)OC(C)(C)C)CC1 (stereo unspecified)	·	·	·	3	·	·	·	·	·	·	·
NC(=O)c1ccc(N=Nc2c(O)c3ccccc3[nH]c2=O)cc1	·	·	14	·	·	21	·	·	·	12	-15
CC(=O)N1CCN(C(=O)COc2ccccc2C(=O)Nc2ccccc2)CC1	-3	1	-1	0	10	5	·	·	·	·	·	PPC-1 tox=8
Cc1cc(C(=O)CSc2nnc(N)s2)c(C)n1Cc1cccs1	91*	0.1	28*	69*	51*	36	36	8	-46	65*	59*
O=C(Nc1ccccc1)OCCc1ccccc1	·	·	·	13	·	·	·	·	·	·	·
O=C(OCC(=O)c1ccc[nH]1)c1ccc2ccccc2n1	13	0.9	-2	-4	-3	4	·	·	·	·	·
Cc1ccc(-c2cc(C(=O)N3CCCC3)no2)cc1	85*	0.2	20*	68*	76*	66*	48*	16*	-39	65*	52*	PPC-1 tox=68*
Cc1nc(-c2coc3cc(O)c(C)cc3c2=O)cs1	83*	0.2	18*	60*	53*	12	28	0	-80	52*	51*
Cc1ccnn1CCC(=O)N1CCCC(CCC(=O)N2CCN(c3ccccn3)CC2)C1 (stereo unspecified)	-8	1.1	-2	0	8	10	·	·	·	·	·
